The list is not random: actives were taken first. Their share in the collection is about 3%.
HTR1E agonist: 5-HT1E (human) receptor agonism | P28566 | CHO 5-HT1E Ga15 NFAT-bla reporter, FRET; 0% DMSO wells, 100% control agonist wells | activation, % at 6 µM | hit rate 0.69% among 65,000;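 active means activation above a set limit, the screen-wide mean activation plus 3 SD, cut at about 8.5% in these data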;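 further: 100% = positive control agonist at 1 µM giving full maximal response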
Target sequence (P28566 whole entry, looked up): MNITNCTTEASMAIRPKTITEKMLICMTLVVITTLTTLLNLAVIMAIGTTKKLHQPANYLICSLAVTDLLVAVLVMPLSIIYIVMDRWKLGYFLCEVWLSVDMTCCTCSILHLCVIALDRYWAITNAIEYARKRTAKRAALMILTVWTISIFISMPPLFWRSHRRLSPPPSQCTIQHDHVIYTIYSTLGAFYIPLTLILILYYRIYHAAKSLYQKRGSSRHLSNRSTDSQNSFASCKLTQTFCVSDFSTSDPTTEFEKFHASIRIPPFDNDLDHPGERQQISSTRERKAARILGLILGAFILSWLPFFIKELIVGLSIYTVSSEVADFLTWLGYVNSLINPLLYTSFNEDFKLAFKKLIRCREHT
5HT1E antag: blocks the human 5-HT1E serotonin receptor; P28566; CHO 5-HT1E Ga15 NFAT-bla reporter, FRET, antagonist; inhibition, % at 6 µM; hit rate 0.99% among 65,000; AID 571;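 active means inhibition above a set limit, the mean inhibition across every tested compound plus 3 SD, cut at about 29% in these data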;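 further: signal is the 460 over 535 nm emission ratio of beta-lactamase substrate; 0% = agonist plus DMSO wells and 100% = wells without agonist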
S1P1 ag pot: activates or potentiates agonism at human S1P1 receptor | activation, % at 9.5 µM | P21453 | AID 449 | hit rate 0.57% among 56,000 | S1P1 CRE-bla cells, forskolin, beta-lactamase FRET, potentiator mode; S1P1 agonist co-added at EC20, 2 nM; 100% = saturating reference agonist, 0% = basal;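 active means activation above a cutoff set at the mean activation of all tested compounds plus 3 SD, cut at about 54% in these data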;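 further: forskolin at 4 µM as EC80 and the EC20 agonist is SEW2871; 100% = SEW2871 at its EC100 plus forskolin at EC80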
HTR1A agonist: 5-HT1a (human) receptor agonism. CHO 5-HT1a Ga15 NFAT-bla reporter, FRET ratio; 0% basal, 100% maximal reference agonist. P08908. activation, % at 10 µM. hit rate 0.56% among 65,000;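 active means activation above the screen-wide mean activation plus 3 SD, cut at about 19% in these data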;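 further: 0% = DMSO wells and 100% = 5-CT at EC100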
S1P3 agonist: agonists of human S1P3 receptor | Q99500 | S1P3 NFAT-BLA reporter cells, agonism, FRET ratio; relative to 1 µM S1P, basal subtracted | activation, % at 4.5 µM | AID 373 | hit rate 0.1% among 60,000;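 active means activation above the screen-wide mean plus 3 SD, cut at about 4.5% in these data, passing the limit was not always enough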
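Measure – % activation relative to 1 µM S1P (100%), per plate · System – stable CHO line with human S1P3, Gα16, NFAT-BLA reporter · Timing – cells plated overnight, compound 4 h 37 °C, substrate 2 h RT · Technique – fluorescent BLA substrate, ex 405 nm, em 460/535 nm ratio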
5HT1a antag: blocks the human serotonin 5-HT1a receptor | CHO 5-HT1a Ga15 NFAT-bla reporter, antagonist mode | hit rate 0.68% among 62,000 | inhibition, % at 10 µM;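 active means inhibition above the mean of all tested compounds plus 3 SD, cut at about 43% in these data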;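 further: receptor stimulated by 5-CT agonist at 100 nM near EC80; beta-lactamase reporter measured by ratiometric fluorescence of a cleavable substrate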
* hit, by the source's call; nt = not tested or not shown.

SMILES	HTR1E agonist	5HT1E antag	S1P1 ag pot	HTR1A agonist	S1P3 agonist	5HT1a antag
O=S(=O)(NCc1cn2ccsc2n1)c1ccc(Oc2ccccc2)cc1	1	5	84*	-3	0	12
COc1cccc2cc(C(=O)NCC3CCCO3)c(=O)oc12 (configuration not stated)	0	-1	nt	1	nt	-2
CC(C)n1c(SCC(=O)c2ccc3c(c2)OCCO3)nc2c1c(=O)n(C)c(=O)n2C	0	-3	-10	-1	1	7
Cc1cc2ncn(CCOc3ccccc3C#N)c2cc1C	-1	4	6	0	-1	3
Cc1ccc(OCCOCCn2ccnc2)c(Br)c1	-1	7	-5	0	-1	-8
CC1(C)Cc2c(C#N)c(NCCc3ccccc3)nc(-c3ccco3)c2CO1	9.1*	-53	-21	49*	12	nt
c1ccc(-c2nnc(-c3ccccn3)nn2)nc1	0	-5	nt	-1	nt	6
CCC(C)(C)n1nnnc1C(c1cccc(C#N)c1)N1CCN(c2cccc(C)c2C)CC1 (configuration not stated)	10*	-2	11	-2	0	18
COc1ccc(NS(=O)(=O)c2coc(C(N)=O)c2)cc1Cl	2	-7	-2	-3	-1	-3
Cc1cc(C(F)(F)F)nc(NCc2cccnc2)n1	0	1	nt	-1	nt	0
CCC(=O)N1C(C(=O)N2CCCC2)CSC1c1ccc(OC)cc1 (configuration not stated)	1	1	8	0	0	22
Cc1ccc(SC/C(O)=C(\C#N)c2nc3ccccc3n2C)cc1	0	-10	-17	0	-1	-29
COc1ccc(C(c2nnnn2C2CCCCC2)N2CCN(c3ccccc3)CC2)cc1 (configuration not stated)	0	3	13	-1	-2	52*
COc1ccc(C(OC(=O)c2ccco2)C(=O)NC2CCCCC2)cc1OC (configuration not stated)	0	-3	-6	-2	0	2
O=C(Nc1nccs1)c1ccc(S(=O)(=O)NCC2CCCCC2)cc1	0	8	53*	-1	-1	-5
COc1ccc(-c2csc(N(CC3CCCO3)C(=O)c3cccs3)n2)cc1 (configuration not stated)	1	5	-4	1	-2	15
CCCCOc1ccc(C2(C)CC(=O)NC2=O)cc1 (configuration not stated)	-1	15	3	-4	-1	14
C=CCSc1nc(N)c(C#N)c(-c2ccccc2)c1C#N	-1	41*	-16	-1	-2	7
C1=C(CCNC2=NCCCCC2)CCCC1	-1	-2	-14	-2	-1	13
Cn1c(=N)c(S(=O)(=O)c2ccccc2)cc2c(=O)n3ccccc3nc21	5	-1	-58	12	1	-18
CC1(C)Cc2ccccc2-c2nc3ccccc3c(=O)n21	0	-4	-8	3	-3	-7
CC(=O)Nc1ccccc1Sc1ccccc1	-1	32*	-22	-2	-1	22
Cc1cc(-c2nn3c(-c4ccccc4)nnc3s2)c2ccccc2n1	2	30*	-111	-1	0	0
CCOC(=O)N1CCN(C(=O)CSc2nnc(C3COc4ccccc4O3)o2)CC1 (configuration not stated)	0	8	9	78*	0	-12
COc1cccc(N2CCN(C3CC(=O)N(c4ccc(Cl)c(Cl)c4)C3=O)CC2)c1 (configuration not stated)	0	-1	-12	2	1	-7
SMILES	HTR1E agonist	5HT1E antag	S1P1 ag pot	HTR1A agonist	S1P3 agonist	5HT1a antag
CCOc1ccc(-c2nc(-c3ccncc3)no2)cc1OCC	0	-5	111*	0	54*	4
CCc1ccccc1OCCCCN1CCCC1	12*	-9	nt	-1	-1	6
CC1CN(CCC(=O)Nc2ccc3c(c2)OCO3)CC(C)O1 (configuration not stated)	1	-3	nt	1	nt	-11
Cc1nc2nc[nH]n2c(=O)c1CCC(C)C	0	-11	-6	-3	1	-6
CC(C)OC(=O)CSc1nc(N)c(C#N)c(-c2cccs2)c1C#N	0	44*	59	0	-2	-10
Cc1ccc(-c2nnn(CC(=O)N(c3cccc(F)c3)C(C(=O)NC3CCCC3)c3ccco3)n2)o1 (configuration not stated)	1	32*	-8	-1	0	27
OCC#CCSc1nnc(-c2ccncc2)o1	1	-3	-6	-2	-2	-1
CN(C)c1ccc2c(c1)OC(N)=C(C#N)C2c1cccc(F)c1 (configuration not stated)	1	75*	-9	-3	-2	10
CCOC(=O)c1cccc(NC(=O)Cn2c(CC(=O)N3CCCC3)nc3ccccc32)c1	0	-3	-27	-3	0	6
CCc1ccc(S(=O)(=O)NCc2cn3ccsc3n2)s1	22*	-2	-30	-2	0	5
c1ccc2c(c1)oc1c(NCc3ccc4c(c3)OCO4)ncnc12	1	-3	90*	0	0	12
CSc1ccccc1NS(=O)(=O)c1ccc2c(c1)OCCO2	0	3	-14	-3	-1	4
O=C(c1nc2n(n1)C(c1ccc(Cl)cc1)C=C(c1ccccc1)N2)N1CCOCC1 (configuration not stated)	-1	42*	nt	-2	0	28
COc1cc(OC)cc(C(=O)Nc2ccc(-n3cnnn3)c(C)c2)c1	36*	22	15	-5	0	17
C[C@H](CS)C(=O)N1CCC[C@H]1C(=O)O	0	-4	0	1	-3	nt
COc1ccc(NC(=O)Cc2nn(C)c(=O)c3ccccc23)c2ncccc12	0	2	-16	0	1	1
Cc1ccc(-c2nn(C)c(=O)c3ccccc23)cc1S(=O)(=O)NCCO	0	29*	nt	-2	-1	6
Cc1sc2ncnc(SCC(=O)c3cccs3)c2c1C	0	3	34	-2	-1	2
C=C1[C@@H](C)C2[C@H](Cc3ccccc3)NC(=O)[C@]23OC(=O)CC[C@H](O)CCC[C@H](C)C/C=C/[C@H]3[C@@H]1O (some centres not stated)	0	34*	-3	-2	3	nt
CN(c1cc(=O)n2ccccc2n1)C1CCCCC1	-1	16	3	30*	0	-2
